Only some compounds are listed: those with a hit (about 2.1% of all), similar ones and a draw of the others.
NOD2-RIPK2 inh: NOD2-RIPK2 protein interaction inhibition; O43353; CHO BLA complementation NOD2-RIPK2, CCF4 ratio; inhibition, % at 4.98 µM; 360,000 compounds, 0.38% hits; AID 624267; in the data active = inhibition above about 21%;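 also: 0% = vehicle only and 100% = reference blocker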
TLR9-MyD88 block: blocks human TLR9 binding to MyD88. Q9NR96+Q99836. CHO BLA complementation TLR9-MyD88, CCF4 FRET ratio. inhibition, % at 4.98 µM. 340,000 compounds, 0.21% hits;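 active = inhibition above the mean over all tested compounds plus 3 SD, cut at about 21% in these data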;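 also: 0% = DMSO only wells and 100% = clavulanate BLA inhibitor control wells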
beta cell repl: induces beta-cell replication in MIN6 cells; MIN6 cells proliferation, ATPlite luminescence, 48 h; cells starved in 0.2% serum; 100% = growth in 10% serum; proliferation, % at 10 µM; 330,000 compounds, 0.29% hits;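 active = compounds whose signal lies at least 3.5 SD above the mean of all wells on their plate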;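 also: 0% = DMSO-treated cells in low-serum medium and 100% = 10% serum control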
MC4R antag cAMP: human MC4R antagonism in cAMP assay. MC4R-expressing cells, MTII-stimulated cAMP, LANCE TR-FRET. inhibition, % at 6.5 µM. AID 540295. P32245. 360,000 compounds, 0.48% hits;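 active = inhibition above its plate's cutoff, the mean of tested wells on that plate plus 3 SD, cut at about 29% in these data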;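 also: 0% = Melanotan II alone and 100% = Melanotan II plus saturating MCL0020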
Target sequence (P32245 whole entry, looked up): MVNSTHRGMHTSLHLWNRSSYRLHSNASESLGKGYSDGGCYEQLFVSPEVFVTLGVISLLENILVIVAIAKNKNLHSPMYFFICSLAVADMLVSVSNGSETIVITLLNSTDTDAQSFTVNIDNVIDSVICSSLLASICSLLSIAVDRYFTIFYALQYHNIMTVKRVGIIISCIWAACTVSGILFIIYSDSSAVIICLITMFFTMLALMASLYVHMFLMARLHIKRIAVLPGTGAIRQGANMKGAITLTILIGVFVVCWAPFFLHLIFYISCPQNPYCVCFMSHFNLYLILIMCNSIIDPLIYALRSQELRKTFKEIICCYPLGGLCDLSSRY
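Assay system: U2OS cells stably expressing human melanocortin 4 receptor (MC4R) / Dosing: 6.5 µM / Timing: compound 30 min, challenge 1 h, detection 1 h / Measured by: Eu-cAMP/anti-cAMP TR-FRET, emission 671 nm / Replicates: singlicate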
MC4R ag barr: agonists of human melanocortin 4 receptor (MC4R) beta-arrestin | U2OS MC4R beta-arrestin complementation, luminescence; percent of melanotan II response, DMSO zero | activation, % at 8.9 µM | 360,000 compounds, 0.98% hits | AID 540308;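 active = activation above a per-plate cutoff, the mean activation of sample wells on that plate plus 3 SD, cut at about 8% in these data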
TLR4-MyD88 BLA: inhibitors of human TLR4-MyD88 binding. HeLa CL3-4 TLR4/MyD88 BLA complementation, FRET ratio. O00206+Q99836. AID 861. inhibition, % at 8.4 µM. 200,000 compounds, 0.18% hits; in the data active = inhibition above about 25%;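 also: 0% = vehicle and 100% = reference inhibitor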
TLR9-MyD88 conf: TLR9-MyD88 interaction inhibition, confirmation; 680 compounds, 51% hits; shares compounds with TLR9-MyD88 block; CHO TLR9/MyD88 BLA complementation, CCF4 FRET ratio; inhibition, % at 4.98 µM; AID 540250;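 active = mean inhibition across three repeats above about 21% taken from the earlier screen, limit read from the data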;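 also: blue over green emission ratio reports constitutive TLR9 MyD88 association via BLA complementation; 0% = DMSO vehicle wells and 100% = clavulanate BLA inhibitor wells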
BLA counter-1: non-selective beta-lactamase inhibitors in TLR9-MyD88 counter-screen; shares compounds with TLR9-MyD88 block; CHO-BLA cells, CCF4 FRET ratio, BLA reporter; inhibition, % at 4.98 µM; 680 compounds, 7% hits; AID 540251;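 active = mean inhibition above a 50% cutoff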;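 also: counterscreen of TLR9-MyD88 hits on CMV-driven BLA in CHO-K1 cells; 0% = DMSO alone and 100% = clavulanate blocking BLA; higher means less blue over green ratio so more BLA blockade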
TLR9 CHO cytotox: CHO cell toxicity counter-screen for TLR9-MyD88 inhibitors. inhibition, % at 4.98 µM. shares compounds with TLR9-MyD88 block. TLR9-MyD88 CHO cells cytotoxicity, luminescence. 680 compounds, 39% hits. AID 588336; in the data active = inhibition above about 11%
U2OS cAMP counter: nonselective cAMP signaling inhibitor, MC4R antagonist counter-screen | parental U2OS, forskolin cAMP, LANCE TR-FRET | AID 602193 | inhibition, % at 6.5 µM | shares compounds with MC4R antag cAMP | 1,600 compounds, 26% hits;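 active = mean inhibition over triplicates above the low-control well mean plus 3 SD, set per campaign, cut at about 13% in these data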;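 also: signal is single emission at 671 nm which falls as cellular cAMP rises; 0% = forskolin-stimulated wells and 100% = buffer without forskolin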
MC4R cAMP antag: human MC4R cAMP antagonism confirmation | shares compounds with MC4R antag cAMP | MC4R-expressing cells, MTII-stimulated cAMP, TR-FRET | inhibition, % at 6.5 µM | 1,600 compounds, 27% hits; in the data active = inhibition above about 29%;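 also: 0% = agonist stimulated wells alone and 100% = agonist stimulated wells plus saturating reference antagonist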
MC4R barr conf: human MC4R beta-arrestin agonism confirmation. shares compounds with MC4R ag barr. U2OS MC4R beta-arrestin recruitment, luminescence; scaled DMSO 0%, Melanotan II 100%. activation, % at 8.9 µM. 2,400 compounds, 31% hits;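 active = mean activation across replicates above the hit cutoff set in the earlier primary screen, cut at about 8% in these data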
MOR-DOR barr ag: OPRM1-OPRD1 heterodimer agonism counter-screen; activation, % at 9.2 µM; U2OS PathHunter beta-arrestin, beta-gal luminescence; percent of deltorphin B response, DMSO zero; shares compounds with MC4R ag barr; AID 602194; 2,400 compounds, 5.8% hits;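 active = mean activation across replicates exceeds the hit threshold derived in the earlier primary screen, cut at about 18% in these data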;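 also: 100% = deltorphin B at 0.9 µM final and 0% = DMSO alone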
NOD2 RIPK2 conf: confirmation of human NOD2-RIPK2 interaction inhibitors | shares compounds with NOD2-RIPK2 inh | CHO cells, NOD2-RIPK2 BLA complementation, CCF4 FRET | inhibition, % at 4.98 µM | 1,200 compounds, 70% hits;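 active = mean inhibition across replicates above a set limit taken from the earlier primary screen, cut at about 21% in these data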;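 also: 0% = DMSO-only wells and the high end = clavulanate BLA-blocked wells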
BLA counter-2: counter-screen for NOD2-RIPK2 interaction inhibitors: BLA reporter. shares compounds with NOD2-RIPK2 inh. inhibition, % at 4.98 µM. 1,200 compounds, 57% hits. CHO BLA reporter, CCF4 FRET ratio, counterscreen;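 active = mean inhibition above the low-control mean inhibition plus three low-control SD, cut at about 11% in these data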;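 also: 0% = DMSO only wells and 100% = clavulanate high control wells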
Numbers without * were called inactive; · = no result given.

SMILES	NOD2-RIPK2 inh	TLR9-MyD88 block	beta cell repl	MC4R antag cAMP	MC4R ag barr	TLR4-MyD88 BLA	TLR9-MyD88 conf	BLA counter-1	TLR9 CHO cytotox	NOD2 RIPK2 conf	BLA counter-2	others
O=C1/C(=C/c2ccc([N+](=O)[O-])cc2)Oc2cc(O)ccc21	-4	-8	-6	-1	-2	·	·	·	·	·	·
COCCN(CCOC)Cc1cc(=O)oc2cc(C)c(C)cc12	0	·	·	·	·	·	·	·	·	·	·
Nc1cccc2c1C(=O)N(c1ccccc1)C2=O	45*	28*	5	17	0	·	20	23	-5	43*	46*
O=[N+]([O-])c1ccc(Nc2ccc3ccccc3c2)nc1	37*	24*	0	6	2	25	19	10	8	21*	25*
CC(C)CC(=O)Nc1ccc2oc(-c3cccnc3)nc2c1	0	11	-3	-2	0	0	·	·	·	·	·
N#CC1(NC(=O)Cn2ncc(Cl)c(Cl)c2=O)CCCCC1	10	10	-8	35*	-3	·	·	·	·	·	·	U2OS cAMP counter=25*;MC4R cAMP antag=37*
Cc1ccc(S(=O)(=O)N2CCC(C(=O)OCC(=O)N3CCc4ccccc43)CC2)cc1	-2	1	2	5	0	-18	·	·	·	·	·
COc1cc(OC)c(/C=C2\C(=O)Nc3ccccc32)c(OC)c1	·	·	-1	·	·	·	·	·	·	·	·
CS(=O)(=O)c1ccc(Cl)c(NC(=O)C2CCN(S(=O)(=O)c3cccs3)CC2)c1	-4	-1	2	7	-2	·	·	·	·	·	·
CCn1c(=O)c([N+](=O)[O-])c(Cl)c2ccccc21	88*	44*	-7	21	-3	9	62*	9	96*	96*	22*
CCC(C(=O)OCC(=O)N(CC)c1c(N)n(Cc2ccccc2)c(=O)[nH]c1=O)c1ccccc1 (centres undefined)	-4	-5	2	4	-4	·	·	·	·	·	·
CC(C)(C)NC(=O)CN(CCN1CCOCC1)C(=O)CNS(=O)(=O)c1ccccc1	-15	-1	-2	2	4	·	·	·	·	·	·
O=C(CSc1n[nH]c(-c2ccncc2)n1)Nc1ccccc1C(F)(F)F	-13	-18	4	2	-1	·	·	·	·	·	·
C=C1C(=O)c2sccc2C(c2ccc(OC)c(OC)c2)C1COC(C)=O (centres undefined)	95*	24*	·	-11	1	·	28*	7	97*	92*	13*
CCS(=O)(=O)c1ncc(Cl)c(C(=O)Nc2ccc(C)cc2)n1	61*	45*	-4	0	0	·	42*	36	95*	65*	38*
O=C(NCC(c1cccs1)N1CCOCC1)c1ccccc1NS(=O)(=O)c1ccc(Cl)c([N+](=O)[O-])c1 (centres undefined)	0	-6	-6	29*	0	-9	·	·	·	·	·	U2OS cAMP counter=4;MC4R cAMP antag=5
O=Nc1c(O)n(Cc2ccc(Cl)c(Cl)c2)c2ccccc12	34*	28*	-6	8	10*	7	11	11	17*	56*	42*	MC4R barr conf=4;MOR-DOR barr ag=10
CCCCNc1c(-c2ccc(OC)c(SC3CCCCC3)c2)nc2cnccn12	40*	21*	-7	32*	7	·	16	20	3	29*	42*	U2OS cAMP counter=8;MC4R cAMP antag=27
O=c1c(Cl)c(Cl)cnn1-c1ccccc1	23*	24*	·	28	5	24	21*	13	98*	35*	9
CCN1C(=O)c2cccc3c(N)ccc(c23)C1=O	27*	25*	2	-51	1	·	13	13	2	35*	35*
CCC(=O)OCc1cc2cccc(C)c2[nH]c1=O	-8	3	0	7	0	-1	·	·	·	·	·
O=C(CSCC(=O)OCC(=O)c1ccc(Br)cc1)Nc1ccc(Br)cc1	-7	-17	-4	1	2	-1	·	·	·	·	·
CN(C(=O)COc1cccc(C#N)c1)C1CCS(=O)(=O)C1 (centres undefined)	12	1	1	9	2	·	·	·	·	·	·
CC(=O)Nc1ccc(NC(=O)c2nc(S(=O)(=O)Cc3ccccc3)ncc2Cl)cc1	51*	34*	-7	18	-4	·	36*	30	95*	50*	34*
O=C1C=CC2(O[C@H](c3ccccc3)[C@@H](c3ccccc3)O2)[C@H](Sc2ccccc2O)C1	92*	40*	·	28	-3	·	38*	23	100*	91*	40*
SMILES	NOD2-RIPK2 inh	TLR9-MyD88 block	beta cell repl	MC4R antag cAMP	MC4R ag barr	TLR4-MyD88 BLA	TLR9-MyD88 conf	BLA counter-1	TLR9 CHO cytotox	NOD2 RIPK2 conf	BLA counter-2	others
O=C(NNC(=O)C1CC(c2cccs2)=NO1)Nc1ccc(Cl)cc1 (centres undefined)	7	-9	1	13	-3	·	·	·	·	·	·
COc1cc(N2C(=O)C=CC2=O)ccc1N1C(=O)C=CC1=O	26*	39*	·	103*	-4	·	64*	44	101*	·	·	U2OS cAMP counter=62*;MC4R cAMP antag=79*
COc1ccc(OC)c(-c2csc(NC(=O)Cc3ccccc3)n2)c1	-3	-2	-2	3	4	·	·	·	·	·	·
Cc1ccc(CS(=O)(=O)c2ncc(Cl)c(C(=O)Nc3ccc(OC(F)F)cc3)n2)cc1	94*	36*	-7	40*	-4	·	24*	15	95*	80*	21*	U2OS cAMP counter=23*;MC4R cAMP antag=13
O=C(c1cc2cc(Cl)ccc2[nH]1)N1CCN(C(=O)c2ccco2)CC1	3	1	-1	10	-1	·	·	·	·	·	·
Nc1ccc2nc(-c3ccccc3)cnc2c1	44*	39*	-4	4	-2	·	30*	34	-2	57*	63*

Screens: PubChem, several laboratories
